Source: PubChem
An excerpt weighted towards active compounds, which were near 3.9% of everything screened.
CHO parental Ca: counter-screen for OX1R antagonists: effect in parental CHO cells; parental CHO-K1, ATP-induced calcium, Fluo-8 fluorescence; inhibition, % at 5.6 µM; 330,000 tested, 0.63% active;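 active means inhibition above that plate's mean sample inhibition plus 3 SD, cut at about 26% in these data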
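Material: Parental CHO cells | Reagent: ATP | Compound dosing: Single nominal dose of 5.6 µM per compound | Detection: Intracellular calcium via Fluo-8 no-wash fluorescent dye | Read-out: % inhibition of ATP-induced calcium mobilization | Benchmarks: Low control ATP plus DMSO, high control DMSO only | Replicates: Singlicate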
TAAR1 agonist: agonists of human TAAR1. CHO RD-HGA16 TAAR1, Fluo-8 calcium fluorescence; vehicle wells 0%, saturating PEA agonist 100%. 360,000 tested, 0.99% active. AID 624467. activation, % at 3 µM;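 active means activation above the mean activation of all test compounds in the run plus 3 SD, cut at about 38% in these data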
Target sequence (Q96RJ0 whole entry, looked up): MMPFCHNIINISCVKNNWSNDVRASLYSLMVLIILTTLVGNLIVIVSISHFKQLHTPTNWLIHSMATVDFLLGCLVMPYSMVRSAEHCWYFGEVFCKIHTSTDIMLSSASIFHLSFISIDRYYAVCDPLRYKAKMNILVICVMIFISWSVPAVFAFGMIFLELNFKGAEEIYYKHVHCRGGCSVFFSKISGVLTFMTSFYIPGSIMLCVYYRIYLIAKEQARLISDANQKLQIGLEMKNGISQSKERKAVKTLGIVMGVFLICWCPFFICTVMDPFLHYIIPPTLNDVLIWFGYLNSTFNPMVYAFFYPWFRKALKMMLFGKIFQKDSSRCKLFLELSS
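Test system: RD-HGA16 (CHO) cells co-expressing Gα16 and hTAAR1 / Benchmarks: DMSO vehicle as 0%, PEA at EC100 as 100% / Repeats: no replicates (n 1) / Measure: % activation from peak over basal fluorescence ratio, DMSO-to-PEA scaled / Timing: 17-24 h plating, Fluo-8 75 min 37 °C, 30 min RT / Technique: kinetic Fluo-8 calcium fluorescence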
OX1R antag-1: antagonists of human orexin 1 receptor (OX1R); O43613; OX1R-expressing cells, FRET antagonist read-out; 330,000 tested, 1.8% active; AID 485270; inhibition, % at 6.6 µM; in the data active means inhibition mostly above about 38%, no sharp cut-off; inactive means mostly below about 40%
TAAR1 antag: human TAAR1 antagonism; Q96RJ0; CHO RD-HGA16 TAAR1, Fluo-8 calcium fluorescence, antagonist; inhibition, % at 3 µM; 360,000 tested, 1.5% active; AID 624466;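 active means inhibition above a per-plate cutoff, the mean inhibition of test compounds on that plate plus 3 SD, cut at about 49% in these data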
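Material: CHO RD-HGA16 cells bearing hTAAR1; compound dosing: one-point dosing, 3 µM nominal final; schedule: dye loading 75 min at 37 °C, then 30 min room temperature; measured by: calcium fluorescence with Fluo-8; control set: vehicle and agonist controls; replication: n of 1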
OX1R antag-2: antagonists of human orexin 1 receptor; O43613; CHO/OX1R cells, Fluo-8 calcium fluorescence, orexin A; 330,000 tested, 0.43% active; inhibition, % at 5 µM;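 active means inhibition above its plate's threshold, mean inhibition of all tested compounds on the plate plus 3 SD, cut at about 37% in these data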
nonsel antag count: nonselective antagonism, TAAR1 counter-screen | shares compounds with TAAR1 antag | counterscreen cell line, calcium fluorescence, antagonist mode | inhibition, % at 3 µM | 2,400 tested, 77% active | AID 651780; in the data active means inhibition above about 22%;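 further: CHO-Ga16 host cells stimulated with ATP at an EC80 level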
TAAR1 ant conf: human TAAR1 antagonism, confirmed; shares compounds with TAAR1 antag; TAAR1-expressing cells, fluorescence antagonist read-out; inhibition, % at 3 µM; 2,400 tested, 40% active; in the data active means inhibition above about 49%;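 further: CHO-Ga16 host cells challenged with agonist PEA near its EC80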
Ga16 ag counter: nonselective Ga16 agonism, counter-screen; shares compounds with TAAR1 antag; Ga16-expressing cells, calcium fluorescence, agonist counterscreen; activation, % at 3 µM; 2,400 tested, 18% active; AID 651953; in the data active means activation above about 12%
TAAR1 ag count: counter-screen for human TAAR1 antagonists: TAAR1 agonists. shares compounds with TAAR1 antag. 2,400 tested, 2% active. activation, % at 3 µM. AID 651955. hTAAR1 cell line, fluorescence activation, agonist mode; in the data active means activation above about 37%;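 further: CHO cells stably expressing TAAR1 with calcium dye readout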
Hits are given with their value; n = inactive; x = no result shown.

SMILES	CHO parental Ca	TAAR1 agonist	OX1R antag-1	TAAR1 antag	OX1R antag-2	nonsel antag count	TAAR1 ant conf	Ga16 ag counter	TAAR1 ag count
CC1CCC(C(C)C)C(OC(=O)Cn2c(-c3ccc(F)cc3)[n+](C)c3ccccc32)C1 (stereo unspecified)	n	n	n	n	n	x	x	x	x
O=C(COC(=O)c1cccc(S(=O)(=O)NCc2ccccc2)c1)c1ccc2c(c1)OCCO2	n	n	n	63	n	35	49	n	n
CCc1[nH]nc2c1C1(CCN(C(=O)OCc3ccccc3)CC1)C(C#N)=C(N)O2	n	n	n	63	n	34	57	16	n
O=C(O)c1cc(NC(=O)c2ccc3c(c2)C(=O)N(Cc2cccnc2)C3=O)cc(C(=O)O)c1	n	n	n	n	n	x	x	x	x
Cc1cc(C)nc(NC(=NCCc2c[nH]c3ccccc23)NC(=O)Nc2ccccc2)n1	n	n	n	63.9	n	29.6	53.7	n	n
O=C1CC(N2CCCc3ccccc32)C(=O)N1c1ccccc1Cl (stereo unspecified)	n	n	n	n	n	x	x	x	x
Cc1ccc(N/N=C2\CS(=O)(=O)N(C)c3ccsc32)cc1	n	n	n	n	n	x	x	x	x
Cc1ccc2c(c1)-c1c(cnn1CC(=O)N1CCCN(Cc3ccccc3F)C1)CO2	n	n	43.2	75.3	n	27.7	51.8	n	n
CCOC(=O)c1nn(-c2ccccc2F)c(-c2ccccc2)c1C(=O)c1ccccc1	n	n	n	56	n	n	n	n	n
C=CCn1ccc(O)c(Cc2ccc(Cl)cc2)c1=O	n	n	n	n	n	x	x	x	x
CN(C)c1cccc2c(S(=O)(=O)NC(=O)[C@H]3O[C@@H](n4cnc5c(N)ncnc54)[C@H](O)[C@@H]3O)cccc12	x	n	x	n	x	x	x	x	x
COc1ccc(Br)cc1CN1CCN(S(=O)(=O)Cc2ccccc2)CC1	n	n	n	56.5	n	n	n	n	n
Cc1sc2ncnc(N3CCC(C(=O)NNC(=O)COc4ccc(Br)cc4)CC3)c2c1C	n	n	63	76	n	42	53	12	n
CCN(CC)S(=O)(=O)c1ccc(C)c(NC(=O)Cn2cnc3cc([N+](=O)[O-])ccc3c2=O)c1	n	n	n	n	n	x	x	x	x
CC1(Cc2ccccc2Cl)C(=O)Nc2c(Cl)ccc(Cl)c21 (stereo unspecified)	x	n	x	56.8	x	n	n	15.3	n
COc1ccc(N(C)S(=O)(=O)c2cccc(C(=O)Nc3cccc(C(=O)NC4CC4)c3)c2)cc1	n	n	n	60.6	n	n	n	n	n
CC(=O)c1ccc(C(=O)Nc2nnc(-c3ccc(Cl)cc3)o2)cc1	n	n	n	n	n	x	x	x	x
CC(C)(C)OC(=O)NCCCC[C@@H](C(=O)NCCCCCCCCCCC(=O)N1CCN(C(=O)OC(C)(C)C)CC1)n1cc(CCO)nn1	n	n	n	n	n	x	x	x	x
CCOC(=O)c1ccccc1OCc1cc(/C=N/NC(=O)c2ccncc2)ccc1OC	n	n	n	77.1	n	36.3	54.4	n	n
CC(C)(C)c1nnc(N/N=C/c2ccccc2O)n(N)c1=O	n	n	n	59	n	42	64	19	n
N#CC1=C(N)NC(SCC(=O)c2ccccc2)=C(C#N)C12CCCC2	n	n	n	56	n	34	n	13	n
COc1cccc(N2CCN(CC(=O)Nc3ccccc3C(=O)NCc3ccccc3)CC2)c1	n	n	n	66.1	n	24.4	56.2	n	n
COc1ccccc1NC(=O)Nc1ccc(Cl)c(S(=O)(=O)Nc2ccccc2OC)c1	n	n	n	n	n	x	x	x	x
CC(C)CN(CC(C)C)S(=O)(=O)N1CCC(C(=O)NCCc2ccc(Cl)cc2)CC1	n	n	n	49	n	32	53	n	n
Cc1cc(C)cc(NC(=O)Nc2ccc3c(c2)N(C)C(=O)CS3)c1	34	n	n	82	n	43	51	n	n
O=c1[nH]c2ccccc2cc1CN(c1ccccc1)S(=O)(=O)c1ccccc1	n	n	n	n	n	x	x	x	x
